The species entered for data set [1] is Homo sapiens. The data set is described as follows: Inhibitory activity against aggregation of human platelets. It is filed as functional, organism-based. The gist of the method:
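Human platelets were gel-filtered from PRP on Sepharose 2B and used at 3 × 10⁸ platelets/mL with 1 mg/mL fibrinogen. Compounds were added at 37 °C 2 min before activation with 10 µM ADP, with stirring at 1000 rpm at 37 °C. Aggregation was read as the maximal increase in light transmittance. IC50 is the mean over GFP from two to six donors.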

Data set [2] can be described thus: Oral bioavailability in dog. It is filed as ADME, organism-based, Canis lupus familiaris. Particulars: in vivo. The gist of the method:
(§1)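 Conscious dogs received compound intravenously and orally, and blood was sampled over time for plasma. Active plasma equivalents were measured by bioassay as inhibition of ¹²⁵I-fibrinogen binding to isolated, immobilized GPIIb/IIIa. Kinetic data points are means from four dogs.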

Data set [3] addresses T1, Integrin alpha-IIb/beta-3 (Homo sapiens, UniProt P05106+P08514). The data set is described as follows: Inhibition of [125I]fibrinogen binding to ADP-activated human gel filtered platelets.
Data set [4] has as its target T1, Integrin alpha-IIb/beta-3. The data set is described as follows: Inhibition of [125I]fibrinogen binding to isolated GPIIb/IIIa. It is filed as protein-complex assay.
The species entered for the next data set is Canis familiaris. Kind of data set: Inhibitory activity against dog platelet aggregation in GFP. In kind it is functional, organism-based. Particulars: Canis lupus familiaris.
For data set [5], the species on record is Homo sapiens. The data set is described as follows: Inhibitory activity against platelet rich plasma. It is filed as functional, organism-based.
The nature of data set [6]: Half life from dog blood after intravenous administration at a dose of 0.3 mg/kg Expt-1. In kind it is ADME, organism-based, Canis lupus familiaris. Also noted: dose 0.3 mg/kg, route intravenous. The essentials: as §1
Data set [7] in a line: Half life from dog blood after intravenous administration at a dose of 0.3 mg/kg Expt-2. In kind it is ADME, organism-based, Canis lupus familiaris. Also noted: dose 0.3 mg/kg, route intravenous. The essentials:
as §1

A short description of data set [8]: Half life from dog blood after oral administration at a dose of 3 mg/kg Expt-1. It is filed as ADME, organism-based, Canis lupus familiaris. More on the design: dose 3 mg/kg, route oral. The essentials: as §1
Data set [9] is described as follows: Half life from dog blood after oral administration at a dose of 3 mg/kg Expt-2. In kind it is ADME, organism-based, Canis lupus familiaris. More on the design: dose 3 mg/kg, route oral. The essentials:
as §1

Each structure is given as a SMILES string.

The record followed here is ChEMBL document CHEMBL1129321, “Discovery of an orally active non-peptide fibrinogen receptor antagonist” (J Med Chem, 1996).

T1 sequence (P05106 27-788 limits assumed): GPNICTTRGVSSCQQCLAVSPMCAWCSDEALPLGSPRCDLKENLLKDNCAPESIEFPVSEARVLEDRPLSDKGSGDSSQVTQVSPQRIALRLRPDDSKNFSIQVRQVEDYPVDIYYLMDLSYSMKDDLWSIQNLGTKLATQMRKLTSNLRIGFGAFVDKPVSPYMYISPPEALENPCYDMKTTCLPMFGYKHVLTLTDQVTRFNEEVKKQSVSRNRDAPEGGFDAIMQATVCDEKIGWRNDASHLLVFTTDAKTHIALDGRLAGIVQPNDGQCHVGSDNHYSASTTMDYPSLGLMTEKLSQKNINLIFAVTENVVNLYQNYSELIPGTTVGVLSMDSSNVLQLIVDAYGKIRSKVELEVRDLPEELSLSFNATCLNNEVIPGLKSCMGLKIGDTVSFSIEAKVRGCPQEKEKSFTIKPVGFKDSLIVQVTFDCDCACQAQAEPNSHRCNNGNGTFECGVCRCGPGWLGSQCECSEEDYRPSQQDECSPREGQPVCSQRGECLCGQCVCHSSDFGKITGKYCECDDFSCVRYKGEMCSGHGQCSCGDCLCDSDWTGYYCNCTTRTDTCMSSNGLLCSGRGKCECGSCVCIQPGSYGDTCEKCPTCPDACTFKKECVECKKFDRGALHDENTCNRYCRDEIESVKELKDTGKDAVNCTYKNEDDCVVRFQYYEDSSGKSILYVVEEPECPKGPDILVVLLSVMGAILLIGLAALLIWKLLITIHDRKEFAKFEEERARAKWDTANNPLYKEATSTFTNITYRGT
T1 sequence (P08514 32-887 limits assumed): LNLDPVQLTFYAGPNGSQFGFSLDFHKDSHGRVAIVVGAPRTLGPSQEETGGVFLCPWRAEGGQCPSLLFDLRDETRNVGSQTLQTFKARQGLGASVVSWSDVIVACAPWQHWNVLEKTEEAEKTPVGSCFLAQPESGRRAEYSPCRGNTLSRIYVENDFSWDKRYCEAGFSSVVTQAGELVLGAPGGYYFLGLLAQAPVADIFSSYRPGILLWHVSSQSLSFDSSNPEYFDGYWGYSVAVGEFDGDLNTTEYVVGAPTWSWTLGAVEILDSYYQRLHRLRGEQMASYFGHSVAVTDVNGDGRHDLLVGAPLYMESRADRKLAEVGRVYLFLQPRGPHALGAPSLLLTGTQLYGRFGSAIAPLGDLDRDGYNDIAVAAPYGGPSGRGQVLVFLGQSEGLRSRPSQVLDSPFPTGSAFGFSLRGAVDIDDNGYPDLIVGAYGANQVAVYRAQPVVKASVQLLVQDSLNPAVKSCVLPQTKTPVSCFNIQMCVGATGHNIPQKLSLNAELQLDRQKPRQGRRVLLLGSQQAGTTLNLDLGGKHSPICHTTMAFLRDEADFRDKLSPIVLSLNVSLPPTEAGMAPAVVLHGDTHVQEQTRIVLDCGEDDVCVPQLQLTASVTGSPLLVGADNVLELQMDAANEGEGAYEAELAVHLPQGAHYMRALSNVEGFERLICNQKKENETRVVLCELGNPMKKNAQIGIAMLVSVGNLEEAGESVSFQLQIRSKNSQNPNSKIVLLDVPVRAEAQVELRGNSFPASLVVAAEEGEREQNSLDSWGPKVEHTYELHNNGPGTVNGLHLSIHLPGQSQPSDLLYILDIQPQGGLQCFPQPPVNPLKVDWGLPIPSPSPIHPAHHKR
T1 sequence (P08514 891-1039 limits assumed): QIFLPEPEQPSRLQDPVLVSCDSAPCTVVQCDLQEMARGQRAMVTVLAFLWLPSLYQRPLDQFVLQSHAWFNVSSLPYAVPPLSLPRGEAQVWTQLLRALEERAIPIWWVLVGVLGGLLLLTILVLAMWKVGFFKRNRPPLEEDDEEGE

With `N=C(N)NCCC[C@@H]1NC(=O)N(CC(=O)N[C@@H](CC(=O)O)C(=O)N[C@H](C(=O)O)c2ccccc2)C1=O`, the midpoint of inhibition in the data set listed under Homo sapiens [1], the IC50, lay at 900 nM.

Take `CC1(c2ccc(C(=N)N)cc2)NC(=O)N(CC(=O)NC(CC(=O)O)c2ccccc2)C1=O` (stereo unspecified): the bioavailability (usually dose-corrected exposure relative to a reference, in per cent) in [2] came to 5%. It took 200 nM to reach half-maximal inhibition in the data set listed under Homo sapiens [1] (IC50).

Regarding `C[C@]1(c2ccc(C(=N)N)cc2)NC(=O)N(CC(=O)N[C@@H](CC(=O)O)c2ccccc2)C1=O`, the IC50 (usually the midpoint of a concentration-inhibition curve) in the data set filed under Homo sapiens [1] came out at 6000 nM.

In the case of `N=C(N)NCCC[C@@H]1NC(=O)N(CC(=O)N[C@@H](CC(=O)O)C(=O)N[C@@H](CO)C(=O)O)C1=O`, the IC50 in the data set listed under Homo sapiens [1] came out at 10000 nM.

`C[C@]1(c2ccc(C(=N)N)cc2)NC(=O)N(CC(=O)N[C@H](CC(=O)O)c2ccccc2)C1=O` gave an IC50 in the data set filed under Homo sapiens [1] of 5000 nM.

The compound `C[C@@]1(c2ccc(C(=N)N)cc2)NC(=O)N(CC(=O)N[C@@H](CC(=O)O)c2ccccc2)C1=O` came in with a bioavailability in data set [2] of 10%. The figures for the Ki in data set [3] and in data set [4] were 9 nM and 0.17 nM, respectively. In addition, the IC50 in the data set filed under Canis familiaris came out at 100 nM; in the data set filed under Homo sapiens [1], 20 nM; in the data set filed under Homo sapiens [5], 100 nM.

In the data set filed under Homo sapiens [1], `C[C@@]1(c2ccc(C(=N)N)cc2)NC(=O)N(CC(=O)N[C@H](CC(=O)O)c2ccccc2)C1=O` displayed an IC50 of 50000 nM.

In the data set listed under Homo sapiens [1], `CC1(c2ccc(C(=N)N)cc2)NC(=O)N(CC(=O)NC(CC(=O)O)c2ccc3c(c2)OCO3)C1=O` (stereo unspecified) showed an IC50 of 80 nM.

As to `CC1(c2ccc(C(=N)N)cc2)NC(=O)N(CC(=O)NC(CC(=O)O)c2cccnc2)C1=O` (stereo unspecified), the IC50 in the data set filed under Homo sapiens [1] was found to be 100 nM.

As to `CC1(c2ccc(C(=N)N)cc2)NC(=O)N(CC(=O)NC(CC(=O)O)c2cccc3ccccc23)C1=O` (stereo unspecified), in the data set listed under Homo sapiens [1], the IC50 was found to be 300 nM.

`CCOC(=O)C[C@H](NC(=O)CN1C(=O)N[C@@](C)(c2ccc(C(=N)N)cc2)C1=O)c1ccccc1` [CARAFIBAN] yielded a bioavailability in data set [2] of 42%. Moreover, the half-life (usually the time in which the quantity being followed falls by half) in data set [6] is 84 min; in data set [7], 48 min; in data set [8] it was 474 min; in data set [9], 594 min.
